Measured values from different studies.
Lines come from different studies, so protocols differ.
Target: Serine/threonine-protein kinase N1 (PKN1, Homo sapiens, UniProt Q16512)

C[C@H](c1cccc(C#N)c1)n1cc(Cl)cc(C(N)=O)c1=N  remaining binding (cell-free assay; competition with immobilised ligand; 1 µM): 65%
Cn1c2c(Cl)c(Cl)ccc2c2cc(N)[nH]c(=O)c21  ΔTm (thermal stability; DSF; 10 µM): 0.6 °C
CC(C)(C)c1nc2c(s1)c1nc(N)ncc1c1ccc(NS(=O)(=O)c3c(F)cccc3F)c(F)c12  remaining activity (enzyme activity; inhibitor; radiometric; 1 µM): 102%
Cc1c[nH]c2nc(Nc3ccc(N4CCN(C)CC4)c(F)c3)nc(-c3cccc(CC#N)c3)c12  activity vs control (enzyme activity; inhibitor; 1 µM): 19%
O=C(CSc1nc2nccnc2c(=O)n1CCc1ccccc1)Nc1nccs1  inhibition (enzyme activity; inhibitor; 10 µM): 4%
CCOc1cc(-c2nncn2C)ccc1Nc1ncc2cc(C)nc(NCC(C)(C)C)c2n1  inhibition (enzyme activity; inhibitor; FRET; 1 µM): < 15%
CCCCN(CCCC)C(=O)CN1C[C@H](c2cc(OC)c3c(c2)OCO3)[C@@H](C(=O)O)[C@@H]1CC(C)(C)CCC  remaining binding (cell-free assay; competition with immobilised ligand; 1 µM): 100%
O=S(=O)(c1cccc2cnccc12)N1CCCNCC1  remaining signal (cell-free assay; 0.5 µM): 40.5%
FC(F)(F)c1ccc2c(c1)nc(-c1cccnc1)n2C1CC1  remaining binding (cell-free assay; competition with immobilised ligand; 1 µM): 100%
Cl.Cl.O=C(NCCCNc1nc(Nc2cccc(CN3CCOCC3)c2)ncc1C1CC1)C1CCC1  activity vs control (enzyme activity; inhibitor; 1 µM): 52%
Cn1cncc1C1=CN(c2ncnc3[nH]cnc23)CCS1  inhibition (enzyme activity; inhibitor; radiometric; 2 µM): 87.7%
COc1ncc(Nc2ncc([C@@H](C)N3CCN(S(C)(=O)=O)CC3)cc2-c2nc(C)nc(N)n2)cc1F  activity vs control (enzyme activity; inhibitor; 1 µM): 94%
CC/C(=N\NC(=O)NCc1cccc(O)c1)c1ccc(O)c(C)c1O  inhibition (enzyme activity; inhibitor; 0.1 µM): 29.1%
Cl.OC1CCC(Nc2ncc3nc(Nc4c(F)cc(F)cc4F)n(C4CCOC4)c3n2)CC1 (stereo not drawn)  activity vs control (enzyme activity; inhibitor; 1 µM): 98%
O=C(Nc1cnn(-c2csc(C(=O)NC3COC3)c2)c1)Nc1c(F)cccc1Cl  remaining activity (enzyme activity; inhibitor; 5 µM): 96.5%
CCCCNc1ncc2c(-c3ccc(F)cc3)nn(C[C@H]3CC[C@H](N)CC3)c2n1  inhibition (target engagement in cells; inhibitor; chemoproteomics; 20 mM): -43.3%
CN1CCC2(CC1)NC(=O)c1c(c3ccc(Cl)c(Cl)c3n1C)C2C#N (racemic)  ΔTm (thermal stability; DSF; 10 µM): 1 °C
Cc1ccc(C(=O)NCc2ccsc2)cc1C#Cc1cn(C(C)C)c2ncnc(N)c12  activity vs control (enzyme activity; inhibitor; 1 µM): 93%
CNC(=O)Nc1ccc2c(c1)CC[C@@]21OC(=O)N(CC(=O)N(Cc2ccc(F)cc2)[C@@H](C)C(F)(F)F)C1=O  remaining binding (cell-free assay; competition with immobilised ligand; 1 µM): 85%
CN1CC(Oc2cnc(C#N)cc2-c2ccn3nc(NC(=O)C4CC4)cc3c2)C1  inhibition (enzyme activity; inhibitor; 1 µM): -9%
O=C(Nc1cnn(-c2csc(C(=O)NC3COC3)c2)c1)Nc1ccccc1Cl  remaining activity (enzyme activity; inhibitor; 5 µM): 110%
Cc1c(NC(=O)c2cc3c(s2)CCCC3)cccc1-c1cn(C)c(=O)c(Nc2ccc([C@@H]3C(=O)N(C)CCN3C)cc2)n1  activity vs control (enzyme activity; inhibitor; 1 µM): 76%
CC(C)(O)[C@H]1CC[C@H](Nc2ccc3ncc(-c4cccc(C(F)(F)F)c4)n3n2)CC1  remaining activity (enzyme activity; inhibitor; 1 µM): 65.5%
COc1cc(-c2cn(C3CCc4c(F)cccc4N(CC(F)(F)F)C3=O)nn2)ccc1-n1cnc(C)c1 (stereo not drawn)  remaining binding (cell-free assay; competition with immobilised ligand; 1 µM): 96%
CC[C@@H]1C(=O)N(C)c2cnc(Nc3ccc(C(=O)NC4CCN(C)CC4)cc3OC)nc2N1C1CCCC1  activity vs control (enzyme activity; inhibitor; 1 µM): 77%
CN(C)C1CCN(CC#Cc2nn(C3CCCC3)c3nc(NCc4ccccc4)ncc23)C1 (stereo not drawn)  inhibition (enzyme activity; inhibitor; FRET; 0.1 µM): -1%
N#CCCc1ccc2c(c1)-c1[nH]c3ccc([N+](=O)[O-])cc3c1CC(=O)N2  remaining signal (cell-free assay; 0.5 µM): 78%
CS(=O)(=O)NCC[C@H](NC(=O)c1cncc2c1cnn2-c1ccc(F)cc1)c1ccnc(S(C)(=O)=O)c1  remaining binding (cell-free assay; competition with immobilised ligand; 1 µM): 100%
O=C(Nc1cnn2ccc(N3CCC[C@@H]3c3cc(F)ccc3F)nc12)N1CC[C@H](O)C1  activity vs control (enzyme activity; inhibitor; 1 µM): 94%
Oc1ccc(-c2nc(-c3ccncc3)c(-c3ccc(F)cc3)[nH]2)cc1  remaining signal (cell-free assay; 0.5 µM): 78.9%
CC(C)NC[C@@H](C(=O)N1CCN(c2ncnc3c2[C@H](C)C[C@H]3O)CC1)c1ccc(Cl)cc1  activity vs control (enzyme activity; inhibitor; 1 µM): 1%
O=C(NC[C@@H]1[C@H]2CN(C(=O)OCc3cc(C(F)(F)F)cc(C(F)(F)F)c3)C[C@@H]12)c1ccc2[nH]nnc2c1  remaining binding (cell-free assay; competition with immobilised ligand; 1 µM): 100%
COc1cc(-c2cc(-c3ccc(N4CCNCC4)cc3)cnc2C)cc(OC)c1OC  inhibition (enzyme activity; inhibitor; 0.1 µM): 10%
CCCS(=O)(=O)Nc1ccc(F)c(C(=O)c2c[nH]c3ncc(-c4ccc(Cl)cc4)cc23)c1F  inhibition (enzyme activity; inhibitor; 1 µM): < 10%
CC1(C)NC(=O)c2[nH]c3c(Cl)c(Cl)ccc3c2C1C#N (stereo not drawn)  ΔTm (thermal stability; DSF; 10 µM): 0.4 °C
Cc1ccc(NC(=O)c2ccc(CN3CCN(C)CC3)cc2)cc1Nc1nc(-c2cccnc2)cs1  remaining signal (cell-free assay; 0.5 µM): 99.3%
CN(C(=O)c1ccccc1)c1cc(N(C)c2ccc3c(c2)CCc2ccc(C(=O)NCCN4CCOCC4)cc2C3=O)ccc1F  remaining binding (cell-free assay; competition with immobilised ligand; 1 µM): 100%
C[S+]([O-])c1ccc(-c2nc(-c3ccncc3)c(-c3ccc(F)cc3)[nH]2)cc1 (stereo not drawn)  remaining signal (cell-free assay; 0.5 µM): 96.5%
COc1cc2ncnc(Nc3ccc(Oc4ccccc4)cc3C)c2cc1OC  inhibition (enzyme activity; inhibitor; 1 µM): 4%
